Experimental findings from ChEMBL document CHEMBL1629652, “Immobilization reduces the activity of surface-bound cationic antimicrobial peptides with no influence upon the activity spectrum” (Antimicrob Agents Chemother, 2009) are described below.

Converted amounts (≈) assume the structure as drawn. Where a SMILES comes first, the peptide text is derived from it.

In series [1] the test system is Escherichia coli. Nature of the series: Antimicrobial activity against Escherichia coli DH5[alpha] after 17 hrs. The series is classed as functional. The method, boiled down:
(§1)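 Mid-log cells (OD600 0.4 to 0.5, grown in LB at 37°C, 180 rpm) in LB at 1.6 x 10^6 cells/ml. Soluble peptides were tested in microtiter wells at 100 to 0.05 µM (twofold dilutions). Resin-bound peptides were tested in tubes at 0.5 to 80 mg/ml resin with horizontal shaking. Incubation 37°C, 180 rpm; A600 read at 17 h; triplicate. Resin MICs were converted to mM using peptide loading per mg resin.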

The subject of series [2] is Escherichia coli. Nature of the series: Bactericidal activity against Escherichia coli DH5[alpha] after 24 hrs. Format: functional. The method, boiled down: (§2)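 MBC: after the 17 h LB broth dilution growth assay (1.6 x 10^6 cells/ml, 37°C, shaking), 200 µl from wells at or above the MIC was spread on LB agar. Plates were incubated 24 h at 37°C and colonies counted. MBC is the lowest concentration giving no colonies. Triplicate.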

The subject of series [3] is Bacillus subtilis. Kind of series: Bactericidal activity against Bacillus subtilis DSM 347 after 24 hrs. Format: functional. The following applies: DSM 347, 24 h. The method, boiled down:
as §2

The test system of series [4] is Bacillus subtilis. Nature of the series: Antimicrobial activity against Bacillus subtilis DSM 347 after 17 hrs. The series is classed as functional. The following applies: DSM 347, 17 h. The method, boiled down: as §1
Series [5] is described as follows: Cytotoxicity against human RBC assessed as hemolytic activity after 30 mins by spectrophotometry. Format: cell-based. The following applies: erythrocyte, 0.5 h. The method, boiled down: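 Human RBCs were washed in 10 mM Tris, 150 mM NaCl, pH 7.4 and incubated at 2.5 x 10^8 cells/ml with peptide in 1 ml buffer for 30 min with gentle shaking. Samples were ice-cooled and centrifuged (2,000 x g, 4°C, 5 min); supernatant was diluted in 0.5% NH4OH and read at OD540. 0.5% NH4OH served as 100% lysis. EC25 was taken from dose-response curves.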

A word on the MIC: it is the lowest concentration found to suppress growth. Low readings indicate a more susceptible organism, high ones a less susceptible organism. As usually defined, the MBC is the smallest concentration meeting the test's criterion for killing. A higher MBC goes with less potent killing. A word on the EC25: it is the concentration at which the effect reaches the 25% level. On to `CC(C)C[C@H](NC(=O)[C@H](C)NC(=O)[C@H](CCCCN)NC(=O)[C@H](CC(C)C)NC(=O)[C@H](C)NC(=O)[C@H](CC(C)C)NC(=O)[C@H](CCCCN)NC(=O)[C@H](CC(C)C)NC(=O)[C@H](C)NC(=O)[C@H](CC(C)C)NC(=O)[C@@H](N)CCCCN)C(=O)N[C@@H](CCCCN)C(=O)N[C@@H](C)C(=O)N[C@@H](C)C(=O)N[C@@H](CC(C)C)C(=O)N[C@@H](CCCCN)C(=O)N[C@@H](CC(C)C)C(=O)N[C@@H](C)C(N)=O`, for which the figures for the minimum inhibitory concentration (MIC) against Escherichia coli [1] and in the series on Bacillus subtilis [4] were 1.6 µM (≈ 3 µg/mL) and 0.8 µM (≈ 1.5 µg/mL), respectively. In addition, the values for the MBC in the series on Escherichia coli [2] and in the series on Bacillus subtilis [3] were 1.6 µM (≈ 3 µg/mL) and 0.8 µM (≈ 1.5 µg/mL), respectively. In addition, the EC25 in series [5] was 13.1 µM.

As for `CC(=O)N[C@@H](CCCCN)C(=O)N[C@@H](CC(C)C)C(=O)N[C@@H](C)C(=O)N[C@@H](CC(C)C)C(=O)N[C@@H](CCCCN)C(=O)N[C@@H](CC(C)C)C(=O)N[C@@H](C)C(=O)N[C@@H](CC(C)C)C(=O)N[C@@H](CCCCN)C(=O)N[C@@H](C)C(=O)N[C@@H](CC(C)C)C(=O)N[C@@H](CCCCN)C(=O)N[C@@H](C)C(=O)N[C@@H](C)C(=O)N[C@@H](CC(C)C)C(=O)N[C@@H](CCCCN)C(=O)N[C@@H](CC(C)C)C(=O)N[C@@H](C)C(N)=O`, the MIC in the series with Escherichia coli [1] worked out at 12.5 µM (≈ 24 µg/mL); against Bacillus subtilis [4], 0.8 µM (≈ 1.53 µg/mL). Moreover, the MBC in the series on Escherichia coli [2] was determined as 12.5 µM (≈ 24 µg/mL); against Bacillus subtilis [3], 0.8 µM (≈ 1.53 µg/mL). Moreover, the EC25 in series [5] came out at 9.1 µM.

For the compound `CC[C@H](C)[C@H](NC(=O)CNC(C)=O)C(=O)NCC(=O)N[C@@H](CCCCN)C(=O)N[C@@H](Cc1ccccc1)C(=O)N[C@H](C(=O)N[C@@H](Cc1cnc[nH]1)C(=O)N[C@@H](C)C(=O)N[C@H](C(=O)N[C@@H](CCCCN)C(=O)N[C@@H](CCCCN)C(=O)N[C@@H](Cc1c[nH]c2ccccc12)C(=O)NCC(=O)N[C@@H](CCCCN)C(=O)N[C@H](C(=O)N[C@@H](Cc1ccccc1)C(=O)N[C@H](C(=O)NCC(=O)N[C@@H](CCC(=O)O)C(=O)N[C@H](C(=O)N[C@@H](C)C(=O)N[C@@H](CCCCN)C(=O)N[C@@H](CO)C(N)=O)[C@@H](C)CC)[C@@H](C)CC)[C@@H](C)O)C(C)C)[C@@H](C)CC` (Ac-GIGKFIHAVKKWGKTFIGEIAKS-NH2), the MIC is 3.1 µM (≈ 7.93 µg/mL) in the series on Escherichia coli [1] and 1.6 µM (≈ 4.09 µg/mL) in the series on Bacillus subtilis [4]. Further, the values for the MBC with Escherichia coli [2] and in the series with Bacillus subtilis [3] were 3.1 µM (≈ 7.93 µg/mL) and 1.6 µM (≈ 4.09 µg/mL), respectively. Further, in series [5], the EC25 was greater than 400 µM.

Take `CC[C@H](C)[C@H](NC(=O)CN)C(=O)NCC(=O)N[C@@H](CCCCN)C(=O)N[C@@H](Cc1ccccc1)C(=O)N[C@H](C(=O)N[C@@H](Cc1cnc[nH]1)C(=O)N[C@@H](C)C(=O)N[C@H](C(=O)N[C@@H](CCCCN)C(=O)N[C@@H](CCCCN)C(=O)N[C@@H](Cc1c[nH]c2ccccc12)C(=O)NCC(=O)N[C@@H](CCCCN)C(=O)N[C@H](C(=O)N[C@@H](Cc1ccccc1)C(=O)N[C@H](C(=O)NCC(=O)N[C@@H](CCC(=O)O)C(=O)N[C@H](C(=O)N[C@@H](C)C(=O)N[C@@H](CCCCN)C(=O)N[C@@H](CO)C(N)=O)[C@@H](C)CC)[C@@H](C)CC)[C@@H](C)O)C(C)C)[C@@H](C)CC` (H-GIGKFIHAVKKWGKTFIGEIAKS-NH2): the MIC with Escherichia coli [1] stood at 0.8 µM (≈ 2.01 µg/mL); against Bacillus subtilis [4], 1.6 µM (≈ 4.02 µg/mL). In addition, the values for the MBC with Escherichia coli [2] and against Bacillus subtilis [3] were 0.8 µM (≈ 2.01 µg/mL) and 1.6 µM (≈ 4.02 µg/mL), respectively. The EC25 in series [5] was 334 µM.
